CHO parental Ca: counter-screen: ATP calcium response change in parental CHO cells | parental CHO-K1, ATP-induced calcium, Fluo-8 fluorescence | inhibition, % at 5.6 µM | hit rate 0.63% among 330,000 | AID 463079;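 active = inhibition above that plate's mean sample inhibition plus 3 SD, cut at about 26% in these data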
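Measured by: calcium-sensitive Fluo-8 fluorescence / Test system: CHO parental line / Controls: ATP-challenged DMSO wells low, unchallenged DMSO wells high / Measure: % inhibition / Compound: single nominal dose of 5.6 µM per compound / Replicates: single well per compound, no replicates / Reagent: ATP as calcium-mobilizing challenge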
OX1R antag-1: human HCRTR1 antagonism. CHO/OX1R cells, Fluo-8 calcium fluorescence, orexin A. AID 434989. O43613. inhibition, % at 5 µM. hit rate 0.43% among 330,000;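 active = inhibition above its plate's threshold, mean inhibition of all tested compounds on the plate plus 3 SD, cut at about 37% in these data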
Target sequence (O43613 whole entry, looked up): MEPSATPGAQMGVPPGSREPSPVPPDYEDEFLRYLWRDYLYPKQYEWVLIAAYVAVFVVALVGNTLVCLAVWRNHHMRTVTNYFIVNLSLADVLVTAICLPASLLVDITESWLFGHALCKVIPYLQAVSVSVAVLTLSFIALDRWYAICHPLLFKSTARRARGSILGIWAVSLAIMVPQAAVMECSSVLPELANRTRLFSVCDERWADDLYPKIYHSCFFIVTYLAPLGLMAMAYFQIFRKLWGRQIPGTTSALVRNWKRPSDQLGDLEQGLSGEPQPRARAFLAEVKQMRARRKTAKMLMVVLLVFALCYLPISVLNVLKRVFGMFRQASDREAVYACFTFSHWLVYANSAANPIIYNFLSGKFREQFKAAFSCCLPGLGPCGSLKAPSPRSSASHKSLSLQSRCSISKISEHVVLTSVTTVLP
GalR3 antag: antagonists of human GalR3. O60755. HEK293 GalR3-CNG cAMP membrane potential fluorescence; galR3 body fused to GalR1 C-terminus. inhibition, % at 3 µM. hit rate 0.44% among 360,000. AID 651719;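 active = inhibition above the screen-wide average plus 3 SD, cut at about 13% in these data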;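 note: forskolin and galanin both at EC90 stimulate the cells; cAMP rise reported by CNG channel membrane potential dye signal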
Target sequence (O60755 1-299 limits assumed): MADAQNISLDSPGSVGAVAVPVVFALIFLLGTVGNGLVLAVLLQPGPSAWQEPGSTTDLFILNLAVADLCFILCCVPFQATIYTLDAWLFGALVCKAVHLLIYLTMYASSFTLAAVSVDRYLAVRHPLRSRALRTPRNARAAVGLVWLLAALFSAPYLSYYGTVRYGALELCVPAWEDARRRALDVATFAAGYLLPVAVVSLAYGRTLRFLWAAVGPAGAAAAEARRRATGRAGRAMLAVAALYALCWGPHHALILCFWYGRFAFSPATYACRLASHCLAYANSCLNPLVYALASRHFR
GPR7 antag: antagonists of human GPR7 (neuropeptides B/W receptor 1); GPR7-expressing cells, fluorescence antagonist assay; inhibition, % at 4.4 µM; hit rate 1.1% among 290,000; AID 1861; in the data active = inhibition above about 16%, passing the limit was not always enough;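 note: cells stimulated with the agonist NPW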
OX1R antag-2: antagonists of human orexin 1 receptor (OX1R); O43613; OX1R-expressing cells, FRET antagonist read-out; inhibition, % at 6.6 µM; hit rate 1.8% among 330,000; in the data active = inhibition mostly above about 38%, no sharp cut-off; inactive = mostly below about 40%
GPR7 antag conf: human GPR7 antagonism, confirmation assay; hit rate 52% among 2,400; GPR7-expressing cells, calcium fluorescence antagonist mode; inhibition, % at 4.4 µM; shares compounds with GPR7 antag; in the data active = inhibition above about 24%;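 note: stimulated with the GPR7 agonist NPW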
MCHR1 antagonist: counter-screen for GPR7 antagonists: antagonists of human MCHR1. shares compounds with GPR7 antag. MCHR1-expressing cells, fluorescence antagonist assay. inhibition, % at 4.4 µM. hit rate 62% among 2,400. AID 2148; in the data active = inhibition above about 22%
OX1R Ca confirm: OX1R (human) antagonism, confirmed; shares compounds with OX1R antag-1; CHO/OX1R cells, orexin A calcium Fluo-8 fluorescence; inhibition, % at 5 µM; hit rate 38% among 1,100; AID 492963; in the data active = inhibition above about 29%
CHO Ca counter: counter-screen: parental CHO calcium response change, triplicate. shares compounds with OX1R antag-1. parental CHO-K1, ATP-induced calcium, Fluo-8 fluorescence. inhibition, % at 5.6 µM. hit rate 9.3% among 1,100. AID 492965;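 active = inhibition above a per-plate limit, the mean inhibition of that plate's test compounds plus 3 SD, cut at about 25% in these data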
OX1R HTRF confirm: confirmation of human orexin 1 receptor antagonists, HTRF format; shares compounds with OX1R antag-2; OX1R-expressing cells, HTRF antagonist assay; inhibition, % at 6.6 µM; hit rate 49% among 1,800; AID 492964; in the data active = inhibition above about 55%;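 note: CHO cells expressing OX1R stimulated with orexin A at about EC80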
CHO-K1 HTRF: counter-screen for OX1R antagonists: effect in parental CHO-K1 cells; HTRF counterscreen; shares compounds with OX1R antag-2; inhibition, % at 6.6 µM; AID 493232; hit rate 48% among 1,800; in the data active = inhibition above about 17%
GalR3 conf: confirmation of human galanin receptor 3 antagonists; hit rate 59% among 1,600; inhibition, % at 3 µM; HEK293 GalR3 CNG cAMP biosensor, membrane potential fluorescence; galR3 fused to GalR1 carboxy tail; challenged with forskolin and galanin at EC90; shares compounds with GalR3 antag; AID 652245;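 active = inhibition above the primary screen's cutoff, the mean inhibition of all screened compounds plus 3 SD, cut at about 13% in these data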
HEK-CNG parental: acts as nonspecific agonist in parental HEK-CNG cells; activation, % at 3 µM; shares compounds with GalR3 antag; hit rate 10% among 1,600; HEK293-CNG parental cells, cAMP membrane potential fluorescence; normalised: DMSO wells 0%, forskolin wells 100%; in the data active = activation above about 1.3%
A number is an active result; – = inactive; · = no result given. Shown are actives, neighbours in structure and some others; about 3.1% of the full set was active somewhere.

SMILES	CHO parental Ca	OX1R antag-1	GalR3 antag	GPR7 antag	OX1R antag-2	GPR7 antag conf	MCHR1 antagonist	GalR3 conf	HEK-CNG parental	others
Cc1ccsc1/C=C(\C(=O)c1ccc(OC(C)C)cc1)c1nc2ccccc2o1	–	–	–	–	–	·	·	·	·
CCCC1=C(C(=O)OCC)C(c2ccc(O)cc2)n2ncnc2N1 (centres undefined)	–	–	–	–	–	·	·	·	·
C/C(=N\Nc1ccc(C(F)(F)F)cn1)c1ccc(S(=O)(=O)NCc2ccco2)cc1	–	–	–	–	–	·	·	·	·	OX1R Ca confirm=–;CHO Ca counter=–
Cc1ccc(C)c(SCC(=O)OCC(=O)NCCNC(=O)COC(=O)CSc2cc(C)ccc2C)c1	–	–	–	·	–	·	·	·	·
COc1ccc(CNc2ncccc2[N+](=O)[O-])cc1	–	–	–	–	–	·	·	·	·
CNS(=O)(=O)c1cc(NC(=O)c2cnc(SC)n2-c2ccccc2)ccc1C	–	–	–	–	–	·	·	·	·
N=c1c(C(=O)NCCc2ccccc2)cc2c(=O)n3ccccc3nc2n1CC1CCCO1 (centres undefined)	–	–	–	48	88	34	–	·	·	OX1R HTRF confirm=83;CHO-K1 HTRF=62
Cc1nn(-c2ccc(NC(=O)c3ccncc3)cc2)c(C)c1Cl	·	·	75	32	·	52	65	109	–
CC(=O)Oc1cccc(N2C(=O)c3cccc4c([N+](=O)[O-])ccc(c34)C2=O)c1	–	–	–	60	115	54	36	·	·	OX1R HTRF confirm=99;CHO-K1 HTRF=72
CCCCNc1ccc(C(F)(F)F)cc1S(=O)(=O)NCCc1ccc(F)cc1	–	–	–	·	–	·	·	·	·	OX1R Ca confirm=–;CHO Ca counter=–
NC(=O)c1ccc(N2CCN(c3ccccc3F)CC2)c([N+](=O)[O-])c1	–	–	–	–	–	·	·	·	·	OX1R Ca confirm=–;CHO Ca counter=–
CN(C)CCCNS(=O)(=O)c1cc(Cl)ccc1Cl	–	–	–	–	–	·	·	·	·
Cc1cccc(N2CCN(S(=O)(=O)c3cc(-c4cc(C)no4)ccc3C)CC2C)c1 (centres undefined)	–	–	52	31	–	45	61	88	–
COc1ccc(CCC(=O)Nc2cccc(S(=O)(=O)N3CCCCCC3)c2)cc1OC	–	–	–	·	–	·	·	·	·
O=C(c1ccc([N+](=O)[O-])s1)N1CCN(c2ccc(C(F)(F)F)cn2)CC1	–	–	–	36	99	47	58	·	·	OX1R HTRF confirm=–;CHO-K1 HTRF=19
O=C(O)c1ccc(NC2=C(Cl)C(=O)c3ccccc3C2=O)cc1	–	–	–	50	84	–	35	·	·	OX1R HTRF confirm=70;CHO-K1 HTRF=34
CCOC(=O)C1CCCN(C(=O)c2cc3nc(-c4cccc(OC)c4)cc(C(F)(F)F)n3n2)C1 (centres undefined)	–	–	–	–	–	·	·	·	·
CC(C)CC[n+]1ccccc1/C=C/c1ccc(N(C)C)cc1	61	–	31	76	–	78	72	47	16
CS(=O)(=O)c1ccc2nc(NC(=O)Nc3ccc(Cl)cc3)sc2c1	–	–	–	–	–	·	·	·	·
CC(C)(CO)NCc1cccc(OCc2ccc(Cl)cc2)c1	–	–	–	–	–	·	·	·	·
Cc1ccc(S(=O)(=O)NCCC(=O)N2CCN(c3cccc(Cl)c3)CC2)cc1C	–	–	–	–	–	·	·	·	·
CCOC(=O)/C(=C\C=C1/Sc2ccccc2N1CC)C(C)=O	–	–	–	28	–	–	36	·	·	OX1R Ca confirm=34;CHO Ca counter=35
CCOC(=O)C1(CCOc2ccccc2)CCN(Cc2ccc(OC)c(COC)c2)CC1	–	–	13	36	–	36	52	64	3.5
COc1ccc(CCN2CCCn3c2nc2c3c(=O)[nH]c(=O)n2C)cc1OC	·	·	–	–	·	·	·	·	·
O=C(Nc1ccc(S(=O)(=O)Nc2ccc(F)cc2)cc1)c1ccc(CN2CCOCC2)cc1	–	–	67	30	–	66	77	109	–
SMILES	CHO parental Ca	OX1R antag-1	GalR3 antag	GPR7 antag	OX1R antag-2	GPR7 antag conf	MCHR1 antagonist	GalR3 conf	HEK-CNG parental	others
CS(=O)(=O)N(CC(O)Cn1c2ccccc2c2ccccc21)c1ccccc1 (centres undefined)	–	–	–	28	49	35	34	·	·	OX1R Ca confirm=36;CHO Ca counter=–;OX1R HTRF confirm=–;CHO-K1 HTRF=–
COc1cccc(-c2csc(N3CCN(C(=O)Nc4ccc(Cl)cc4)CC3)n2)c1	–	–	–	–	–	·	·	·	·	OX1R Ca confirm=–;CHO Ca counter=–
N#Cc1c(NC(=O)CSc2nc(N)cc(=O)[nH]2)sc2c1CCCC2	–	–	–	–	–	·	·	·	·	OX1R Ca confirm=–;CHO Ca counter=–
Cc1cc(C)n(-c2ccc(C(=O)Nc3ccc(S(=O)(=O)NCc4ccco4)cc3)cc2)n1	–	–	71	45	–	67	70	61	–
Cc1ccc(Cl)cc1N1CCN(C(=O)c2ccc3c(c2)CCN3S(C)(=O)=O)CC1	–	–	–	29	–	25	–	·	·	OX1R Ca confirm=–;CHO Ca counter=–
CCCCNC(=S)NNc1c(Cl)cc(Cl)cc1Cl	–	–	–	–	–	·	·	·	·
CC(=O)c1cn(CCOc2cc(C)ccc2C)c2ccccc12	33	–	84	29	–	47	68	84	–
CCOC(=O)c1c(-c2ccc(-c3ccccc3)cc2)csc1NC(=O)CNCCN(C)C	–	–	–	34	–	60	75	·	·	OX1R Ca confirm=36;CHO Ca counter=–
COc1cc2c3c(c1)C(C)=CC(C)(C)N3C(=O)C2=O	–	–	14	27	–	–	23	–	–
CCSc1nsc(NC(=O)Nc2cccc(F)c2)n1	101	104	69	36	84	46	60	28	–
CC1CCC(C(C)C)C(OC(=O)C[n+]2cc(-c3ccc(Cl)cc3)n3c2CCC3)C1 (centres undefined)	–	–	–	28	102	38	51	·	·	OX1R HTRF confirm=–;CHO-K1 HTRF=–
Cc1ccc(NC(=O)CSc2ncnc3ccccc23)cc1S(=O)(=O)N1CCCCCC1	34	–	96	24	–	53	71	108	–
CCOC(=O)c1c(C)[nH]c(C(=O)COC(=O)c2ccc(N3CCCC3=O)cc2)c1C	–	–	–	–	–	·	·	·	·
